ChEMBL document CHEMBL4038284, “Synthesis of novel quinoline-based 4,5-dihydro-1H-pyrazoles as potential anticancer, antifungal, antibacterial and antiprotozoal agents” (Eur J Med Chem, 2017)
Calls of active or inactive are those of the source. The rule behind the calls is not given here.

Legend:
SW-620 = assay: Growth inhibition of human SW620 cells at 10 uM incubated for 48 hrs by sulforhodamine B assay; type: functional, cell-based
Procedure, shortened: (§1)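 NCI-60 single-dose screen at 10 µM for 48 h. Cells were grown in RPMI-1640 with 5% FBS and 2 mM L-glutamine and preincubated 24 h before compound. Time-zero plates were TCA-fixed at compound addition. After exposure, cells were TCA-fixed, stained with SRB and read at 515 nm. Percentage growth was calculated against time-zero and untreated-control absorbances.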

Klebsiella pneumoniae = assay: Antibacterial activity against ESBL positive Klebsiella pneumoniae ATCC 700603 after 24 hrs by resazurin dye based microdilution assay; type: functional; conditions: Klebsiella pneumoniae, 700603, 24 h
Procedure, shortened: (§2)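 MIC taken as the lowest concentration giving visible inhibition and/or by resazurin (1 mg/mL). Gentamicin was the control. Run in duplicate, repeated at least three times.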

Staphylococcus aureus [1] = assay: Antibacterial activity against vancomycin-intermediate Staphylococcus aureus after 24 hrs by resazurin dye based microdilution assay; type: functional; procedure, shortened: as §2
EKVX = assay: Growth inhibition of human EKVX cells at 10 uM incubated for 48 hrs by sulforhodamine B assay; type: functional, cell-based
Procedure, shortened: (§3)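 NCI 60-cell-line screen at a single 10 µM dose. Cells in RPMI-1640 with 5% FBS and 2 mM L-glutamine, pre-incubated 24 h, then treated for 48 h at 37 °C. TCA fixation, sulforhodamine B staining, absorbance at 515 nm. Percentage growth calculated against time-zero and untreated controls.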

HT-29 = assay: Growth inhibition of human HT-29 cells at 10 uM incubated for 48 hrs by sulforhodamine B assay; type: functional, cell-based
Procedure, shortened: (§4)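 NCI 60-line panel, single 10 μM dose. Cells were grown in RPMI-1640 with 5% FBS and 2 mM L-glutamine and pre-incubated 24 h before compound addition (DMSO stock). Exposure was 48 h at 37 °C, 5% CO2. Cells were fixed with cold TCA (10% final), stained with 0.4% SRB, bound dye dissolved in 10 mM Tris base, A515 read. Growth was taken relative to time-zero and untreated control plates.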

HCT-116 = assay: Growth inhibition of human HCT116 cells at 10 uM incubated for 48 hrs by sulforhodamine B assay; type: functional, cell-based; procedure, shortened: as §3
HCT-15 = assay: Growth inhibition of human HCT15 cells at 10 uM incubated for 48 hrs by sulforhodamine B assay; type: functional, cell-based; procedure, shortened: as §3
Cryptococcus neoformans [2] = assay: Growth inhibition of Cryptococcus neoformans ATCC 32264 at 3.4 ug/ml incubated for 48 hrs under dark condition by broth microdilution method relative to control; type: functional; conditions: ATCC 32264, 48 h, read-out: GI
Cryptococcus neoformans [3] = assay: Growth inhibition of Cryptococcus neoformans ATCC 32264 at 15.62 ug/ml incubated for 48 hrs under dark condition by broth microdilution method relative to control; type: functional; conditions: ATCC 32264, 48 h, read-out: GI
Procedure, shortened: (§5)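 CLSI M27-A3 broth microdilution in RPMI-1640, DMSO ≤1%. Inoculum 1-5 × 10^3 CFU/mL. Incubated 48 h at 30 °C, dark. % inhibition = 100 − (OD405 test − sterility control)/(OD405 growth control − sterility control), with growth and sterility control wells. Triplicate.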

UO-31 = assay: Growth inhibition of human UO31 cells at 10 uM incubated for 48 hrs by sulforhodamine B assay; type: functional, cell-based; procedure, shortened: as §1
SR = assay: Growth inhibition of human SR cells at 10 uM incubated for 48 hrs by sulforhodamine B assay; type: functional, cell-based; procedure, shortened: as §1
Candida albicans [4] = assay: Growth inhibition of Candida albicans ATCC 10231 at 125 ug/ml incubated for 48 hrs under dark condition by broth microdilution method relative to control; type: functional; conditions: ATCC 10231, 48 h, read-out: GI; procedure, shortened: as §5
MDA-MB-468 = assay: Growth inhibition of human MDA-MB-468 cells at 10 uM incubated for 48 hrs by sulforhodamine B assay; type: functional, cell-based; procedure, shortened: as §4
IGROV-1 = assay: Growth inhibition of human IGROV1 cells at 10 uM incubated for 48 hrs by sulforhodamine B assay; type: functional, cell-based; procedure, shortened: as §4
Candida albicans [5] = assay: Growth inhibition of Candida albicans ATCC 10231 at 62.5 ug/ml incubated for 48 hrs under dark condition by broth microdilution method relative to control; type: functional; conditions: ATCC 10231, 48 h, read-out: GI; procedure, shortened: as §5
RXF 393 = assay: Growth inhibition of human RXF393 cells at 10 uM incubated for 48 hrs by sulforhodamine B assay; type: functional, cell-based; procedure, shortened: as §4
OVCAR-8 = assay: Growth inhibition of human OVCAR8 cells at 10 uM incubated for 48 hrs by sulforhodamine B assay; type: functional, cell-based; procedure, shortened: as §4
SK-OV-3 = assay: Growth inhibition of human SKOV3 cells at 10 uM incubated for 48 hrs by sulforhodamine B assay; type: functional, cell-based; procedure, shortened: as §1
M14 = assay: Growth inhibition of human M14 cells at 10 uM incubated for 48 hrs by sulforhodamine B assay; type: functional, cell-based; procedure, shortened: as §4
HOP-92 = assay: Growth inhibition of human HOP92 cells at 10 uM incubated for 48 hrs by sulforhodamine B assay; type: functional, cell-based; procedure, shortened: as §4
SK-MEL-2 = assay: Growth inhibition of human SK-MEL-2 cells at 10 uM incubated for 48 hrs by sulforhodamine B assay; type: functional, cell-based; procedure, shortened: as §1
DU-145 = assay: Growth inhibition of human DU145 cells at 10 uM incubated for 48 hrs by sulforhodamine B assay; type: functional, cell-based; procedure, shortened: as §3
UACC-257 = assay: Growth inhibition of human UACC257 cells at 10 uM incubated for 48 hrs by sulforhodamine B assay; type: functional, cell-based; procedure, shortened: as §1
Cryptococcus neoformans [6] = assay: Growth inhibition of Cryptococcus neoformans ATCC 32264 at 31.25 ug/ml incubated for 48 hrs under dark condition by broth microdilution method relative to control; type: functional; conditions: ATCC 32264, 48 h, read-out: GI; procedure, shortened: as §5
PC-3 = assay: Growth inhibition of human PC3 cells at 10 uM incubated for 48 hrs by sulforhodamine B assay; type: functional, cell-based; procedure, shortened: as §4
NCI-H322M = assay: Growth inhibition of human NCI-H322M cells at 10 uM incubated for 48 hrs by sulforhodamine B assay; type: functional, cell-based; procedure, shortened: as §4
Hs-578T = assay: Growth inhibition of human Hs578T cells at 10 uM incubated for 48 hrs by sulforhodamine B assay; type: functional, cell-based; procedure, shortened: as §4
NCI-H460 = assay: Growth inhibition of human NCI-H460 cells at 10 uM incubated for 48 hrs by sulforhodamine B assay; type: functional, cell-based; procedure, shortened: as §4
NCI-H226 = assay: Growth inhibition of human NCI-H226 cells at 10 uM incubated for 48 hrs by sulforhodamine B assay; type: functional, cell-based; procedure, shortened: as §4
A549 = assay: Growth inhibition of human A549/ATCC cells at 10 uM incubated for 48 hrs by sulforhodamine B assay; type: functional, cell-based; procedure, shortened: as §3
A498 = assay: Growth inhibition of human A498 cells at 10 uM incubated for 48 hrs by sulforhodamine B assay; type: functional, cell-based; procedure, shortened: as §3
Candida albicans [7] = assay: Growth inhibition of Candida albicans ATCC 10231 at 7.8 ug/ml incubated for 48 hrs under dark condition by broth microdilution method relative to control; type: functional; conditions: ATCC 10231, 48 h, read-out: GI; procedure, shortened: as §5
HCC 2998 = assay: Growth inhibition of human HCC2998 cells at 10 uM incubated for 48 hrs by sulforhodamine B assay; type: functional, cell-based; procedure, shortened: as §3
Staphylococcus aureus [8] = assay: Antibacterial activity against methicillin-sensitive Staphylococcus aureus ATCC 25923 after 24 hrs by resazurin dye based microdilution assay; type: functional; conditions: ATCC 25923, 24 h; procedure, shortened: as §2
OVCAR-4 = assay: Growth inhibition of human OVCAR4 cells at 10 uM incubated for 48 hrs by sulforhodamine B assay; type: functional, cell-based; procedure, shortened: as §4
Cryptococcus neoformans [9] = assay: Growth inhibition of Cryptococcus neoformans ATCC 32264 at 250 ug/ml incubated for 48 hrs under dark condition by broth microdilution method relative to control; type: functional; conditions: ATCC 32264, 48 h, read-out: GI; procedure, shortened: as §5

Row | Compound | growth inhibition (GI) (SW-620) | MIC (Klebsiella pneumoniae) [µg/mL] | MIC (Staphylococcus aureus [1]) [µg/mL] | growth inhibition (GI) (EKVX) | growth inhibition (GI) (HT-29) | growth inhibition (GI) (HCT-116) | growth inhibition (GI) (HCT-15) | inhibition of growth at 3.4 µg/mL (Cryptococcus neoformans [2]) [%] | inhibition of growth at 15.62 µg/mL (Cryptococcus neoformans [3]) [%] | growth inhibition (GI) (UO-31) | growth inhibition (GI) (SR) | inhibition of growth at 125 µg/mL (Candida albicans [4]) [%] | growth inhibition (GI) (MDA-MB-468) | growth inhibition (GI) (IGROV-1) | inhibition of growth at 62.5 µg/mL (Candida albicans [5]) [%] | growth inhibition (GI) (RXF 393) | growth inhibition (GI) (OVCAR-8) | growth inhibition (GI) (SK-OV-3) | growth inhibition (GI) (M14) | growth inhibition (GI) (HOP-92) | other results
1 | COc1ccc(C2=NN(c3ccccc3)C(c3cccc(Nc4ccnc5cc(Cl)ccc45)c3)C2)cc1 (configuration not stated) | inactive | > 1000 | > 1000 | inactive | inactive | inactive | inactive | 2.74 | 6.02 | inactive | inactive | 19.8 | inactive | inactive | 17.3 | inactive | inactive | inactive | inactive | inactive | growth inhibition (GI) (SK-MEL-2): inactive; growth inhibition (GI) (DU-145): inactive; growth inhibition (GI) (UACC-257): inactive; inhibition of growth at 31.25 µg/mL (Cryptococcus neoformans [6]): 7.77%; growth inhibition (GI) (PC-3): inactive; growth inhibition (GI) (NCI-H322M): inactive; growth inhibition (GI) (Hs-578T): inactive; growth inhibition (GI) (NCI-H460): inactive; growth inhibition (GI) (NCI-H226): inactive; growth inhibition (GI) (A549): inactive; growth inhibition (GI) (A498): inactive; inhibition of growth at 7.8 µg/mL (Candida albicans [7]): 7.57%; growth inhibition (GI) (HCC 2998): inactive; MIC (Staphylococcus aureus [8]): > 1000 µg/mL; growth inhibition (GI) (OVCAR-4): inactive; inhibition of growth at 250 µg/mL (Cryptococcus neoformans [9]): 32.2%
2 | Clc1ccc(C2=NN(c3ccc(Cl)cc3)C(c3cccc(Nc4ccnc5cc(Cl)ccc45)c3)C2)cc1 (configuration not stated) | inactive | > 1000 | > 1000 | inactive | inactive | inactive | inactive | 17.4 | 23.1 | inactive | inactive | 19.9 | inactive | inactive | 11.8 | inactive | inactive | inactive | inactive | inactive | growth inhibition (GI) (SK-MEL-2): inactive; growth inhibition (GI) (DU-145): inactive; growth inhibition (GI) (UACC-257): inactive; inhibition of growth at 31.25 µg/mL (Cryptococcus neoformans [6]): 24.3%; growth inhibition (GI) (PC-3): inactive; growth inhibition (GI) (NCI-H322M): inactive; growth inhibition (GI) (Hs-578T): inactive; growth inhibition (GI) (NCI-H460): inactive; growth inhibition (GI) (NCI-H226): inactive; growth inhibition (GI) (A549): inactive; growth inhibition (GI) (A498): inactive; inhibition of growth at 7.8 µg/mL (Candida albicans [7]): 2.96%; growth inhibition (GI) (HCC 2998): inactive; MIC (Staphylococcus aureus [8]): > 1000 µg/mL; growth inhibition (GI) (OVCAR-4): inactive; inhibition of growth at 250 µg/mL (Cryptococcus neoformans [9]): 53%
